{"source": "ChEMBL document CHEMBL3297713", "about": "“Discovery, optimization, and biological evaluation of 5-(2-(trifluoromethyl)phenyl)indazoles as a novel class of transient receptor potential A1 (TRPA1) antagonists” (J Med Chem, 2014)", "key": {"[1]": {"molecular_target": "T1, Transient receptor potential cation channel subfamily A member 1 (Homo sapiens, UniProt O75762)", "T1 sequence (O75762 whole entry)": "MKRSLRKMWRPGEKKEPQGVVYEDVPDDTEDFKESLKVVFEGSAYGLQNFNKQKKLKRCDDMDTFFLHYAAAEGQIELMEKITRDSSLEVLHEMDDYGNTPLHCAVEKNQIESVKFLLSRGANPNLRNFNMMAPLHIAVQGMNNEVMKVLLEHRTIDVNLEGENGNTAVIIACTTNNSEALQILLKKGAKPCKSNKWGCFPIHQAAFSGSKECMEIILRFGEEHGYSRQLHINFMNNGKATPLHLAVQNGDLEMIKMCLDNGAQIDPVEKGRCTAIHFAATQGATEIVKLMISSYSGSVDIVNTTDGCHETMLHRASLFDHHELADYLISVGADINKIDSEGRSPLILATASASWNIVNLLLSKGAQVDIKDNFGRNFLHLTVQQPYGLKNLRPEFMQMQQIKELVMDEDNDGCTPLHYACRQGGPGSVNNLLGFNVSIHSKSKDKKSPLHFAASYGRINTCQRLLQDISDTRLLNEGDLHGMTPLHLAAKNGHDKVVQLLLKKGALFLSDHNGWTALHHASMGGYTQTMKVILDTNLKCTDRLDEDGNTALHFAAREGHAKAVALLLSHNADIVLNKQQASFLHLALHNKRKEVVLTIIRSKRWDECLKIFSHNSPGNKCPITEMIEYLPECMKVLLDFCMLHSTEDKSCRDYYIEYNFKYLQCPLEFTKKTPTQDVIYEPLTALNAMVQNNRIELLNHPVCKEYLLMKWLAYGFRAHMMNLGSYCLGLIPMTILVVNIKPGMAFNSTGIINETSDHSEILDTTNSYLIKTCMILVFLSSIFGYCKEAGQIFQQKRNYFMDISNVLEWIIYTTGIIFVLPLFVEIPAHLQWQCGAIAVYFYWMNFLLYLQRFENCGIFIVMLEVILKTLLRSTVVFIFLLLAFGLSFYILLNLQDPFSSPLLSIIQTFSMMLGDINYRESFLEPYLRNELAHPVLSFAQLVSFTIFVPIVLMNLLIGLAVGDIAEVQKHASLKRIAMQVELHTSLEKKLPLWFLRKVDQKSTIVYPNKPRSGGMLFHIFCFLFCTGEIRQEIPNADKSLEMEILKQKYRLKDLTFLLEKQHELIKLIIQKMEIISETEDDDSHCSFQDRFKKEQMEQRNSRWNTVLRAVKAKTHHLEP", "assay": "Antagonist activity at human TRPA1 expressed in CHO-TREX cells assessed as inhibition of cinnamaldehyde-induced calcium flux incubated 10 mins prior to cinnamaldehyde addition by FLIPR assay relative to control", "format": "cell-based", "how_it_was_run": "(§1)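 TRPA1-expressing CHO-TREX cells, channel expression induced with tetracycline (0.5 µg/mL human, 1 µg/mL mouse or rat). Cells loaded with Fluo4-AM for 90 min at room temperature, washed, then test agent added in HBSS/20 mM HEPES/2.5 mM probenecid/0.1% BSA. Agonist added 10 min later at EC80: human cinnamaldehyde 30 µM, AITC 2.5 µM, dibenzoxazepine-carboxamide 5 nM; rat and mouse cinnamaldehyde 40 µM. FLIPR calcium flux; mean of triplicates fitted to sigmoidal dose-response curves.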"}, "[2]": {"molecular_target": "T2, Transient receptor potential cation channel subfamily V member 3 (Homo sapiens) (UniProt Q8NET8)", "T2 sequence (whole entry)": "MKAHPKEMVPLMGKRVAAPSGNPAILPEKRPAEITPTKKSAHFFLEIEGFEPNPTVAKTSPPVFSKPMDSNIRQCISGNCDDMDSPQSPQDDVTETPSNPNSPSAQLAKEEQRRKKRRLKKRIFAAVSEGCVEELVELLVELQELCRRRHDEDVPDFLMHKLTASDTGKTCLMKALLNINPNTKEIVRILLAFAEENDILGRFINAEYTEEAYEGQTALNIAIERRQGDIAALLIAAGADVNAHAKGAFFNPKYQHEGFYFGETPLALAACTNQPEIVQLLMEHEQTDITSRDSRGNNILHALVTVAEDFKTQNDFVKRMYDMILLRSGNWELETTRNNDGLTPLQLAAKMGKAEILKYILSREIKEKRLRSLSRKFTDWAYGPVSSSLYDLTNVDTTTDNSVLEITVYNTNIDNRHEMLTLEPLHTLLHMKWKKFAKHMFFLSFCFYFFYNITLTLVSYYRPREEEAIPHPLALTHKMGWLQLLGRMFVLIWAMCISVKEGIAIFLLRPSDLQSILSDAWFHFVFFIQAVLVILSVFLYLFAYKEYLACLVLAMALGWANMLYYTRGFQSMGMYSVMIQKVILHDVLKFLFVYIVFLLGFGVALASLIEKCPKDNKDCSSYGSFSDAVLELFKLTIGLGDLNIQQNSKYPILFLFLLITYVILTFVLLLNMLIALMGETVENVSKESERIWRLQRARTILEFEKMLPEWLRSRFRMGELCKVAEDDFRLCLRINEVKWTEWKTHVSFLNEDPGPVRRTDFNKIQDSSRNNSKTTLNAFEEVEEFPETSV", "assay": "(§2) Antagonist activity at human TRPV3 expressed in CHOK1 cells assessed as inhibition of 2-APB-induced calcium flux incubated 10 mins prior to 2-APB addition by FLIPR assay relative to control", "format": "cell-based", "design": "concentration or dose not given beside the values", "settings": "CHO-K1"}, "[3]": {"molecular_target": "T3, Transient receptor potential cation channel subfamily V member 3 (Homo sapiens, UniProt Q8NET8)", "T3 sequence (Q8NET8 whole entry)": "T2 sequence (whole entry)", "assay": "as §2", "format": "cell-based, CHO-K1"}, "CHO-K1 [4]": {"system": "CHO-K1", "assay": "Selectivity ratio of IC50 for human TRPV1 expressed in CHOK1 cells to IC50 for human TRPA1 expressed in CHO-TREX cells", "format": "cell-based", "how_it_was_run": "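Stable hTRPV1 CHO-K1 and tetracycline-induced (0.5 µg/mL) hTRPA1 CHO-TREX cells were loaded with Fluo4-AM for 90 min at room temperature and read on FLIPR. Antagonist preincubation was 10 min before EC80 agonist: capsaicin 40 nM (TRPV1); cinnamaldehyde 30 µM, AITC 2.5 µM or dibenzoxazepine carboxamide 5 nM (TRPA1). Buffer contained probenecid and BSA. IC50s were fitted from triplicate means of max−min calcium signal.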"}, "CHO-K1 [5]": {"system": "CHO-K1", "assay": "Selectivity ratio of IC50 for human TRPV3 expressed in CHOK1 cells to IC50 for human TRPA1 expressed in CHO-TREX cells", "format": "cell-based", "how_it_was_run": "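Calcium influx was measured by FLIPR in Fluo4-AM-loaded cells: hTRPV3 CHO-K1 challenged with 40 µM 2-APB, and hTRPA1 CHO-TREX (0.5 µg/mL tetracycline) challenged with 30 µM cinnamaldehyde, 2.5 µM AITC or 5 nM dibenzoxazepine carboxamide, all at EC80. Compounds were added 10 min ahead of agonist in HEPES-buffered HBSS with probenecid. Sigmoidal curves were fitted to triplicate means.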"}, "[6]": {"molecular_target": "T1, Transient receptor potential cation channel subfamily A member 1", "assay": "Antagonist activity at human TRPA1 expressed in CHO-TREX cells assessed as inhibition of allyl isothiocyanate-induced calcium flux incubated 10 mins prior to allyl isothiocyanate addition by FLIPR assay relative to control", "format": "cell-based", "how_it_was_run": "as §1"}, "[7]": {"molecular_target": "T1, Transient receptor potential cation channel subfamily A member 1", "assay": "Antagonist activity at human TRPA1 expressed in CHO-TREX cells assessed as inhibition of dibenzo[b,f ][1,4]oxazepine-4-carboxamide-induced calcium flux incubated 10 mins prior to dibenzo[b,f ][1,4]oxazepine-4-carboxamide addition by FLIPR assay relative to control", "format": "cell-based", "how_it_was_run": "as §1"}, "[8]": {"assay": "Clearance in Wistar rat at 5 mg/kg, iv", "format": "ADME, organism-based", "design": "dose 5 mg/kg, route intravenous", "settings": "in vivo", "how_it_was_run": "(§3)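 Wistar rats given 5 mg/kg i.v. at 2.5 mg/mL in 10% EtOH/30% PEG300/60% solutol.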"}, "[9]": {"assay": "Half life in Wistar rat at 5 mg/kg, iv", "format": "ADME, organism-based", "design": "dose 5 mg/kg, route intravenous", "settings": "in vivo", "how_it_was_run": "as §3"}, "[10]": {"assay": "AUC in Wistar rat at 10 mg/kg, po", "format": "ADME, organism-based", "design": "dose 10 mg/kg, route oral", "settings": "plasma", "how_it_was_run": "(§4)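 Male Wistar rats dosed orally at 10 mg/kg as a suspension in 0.5% methylcellulose/0.5% Tween80.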"}, "[11]": {"assay": "Tmax in Wistar rat at 10 mg/kg, po", "format": "ADME, organism-based", "design": "dose 10 mg/kg, route oral", "settings": "in vivo", "how_it_was_run": "as §4"}, "Rattus norvegicus [12]": {"system": "Rattus norvegicus", "assay": "Reversal of FCA-induced mechanical hyperalgesia in po dosed Wistar rat after 1 hr", "format": "functional", "how_it_was_run": "(§5)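 Paw withdrawal thresholds taken in both hind paws before and 72 h after intraplantar complete Freund's adjuvant in one paw. Oral vehicle (0.5% methylcellulose/0.5% Tween 80) or 3, 10 or 30 mg/kg given, with thresholds read at 1, 3 and 6 h. % reversal = (postdose − predose)/(naive − predose) × 100. D50 is the dose calculated to give 50% reversal.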"}, "Rattus norvegicus [13]": {"system": "Rattus norvegicus", "assay": "Reversal of FCA-induced mechanical hyperalgesia in Wistar rat at 10 mg/kg, po after 1 to 3 hrs", "format": "functional", "how_it_was_run": "as §5"}, "[14]": {"assay": "Half life in Balb/C mouse at 5 mg/kg, iv", "format": "ADME, organism-based", "design": "dose 5 mg/kg, route intravenous", "settings": "in vivo", "how_it_was_run": "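Balb/C mice given 5 mg/kg i.v. at 2.5 mg/mL in 10% EtOH/30% PEG300/60% solutol.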"}, "[15]": {"assay": "AUC in Balb/C mouse at 20 mg/kg, po", "format": "ADME, organism-based", "design": "dose 20 mg/kg, route oral", "settings": "plasma", "how_it_was_run": "(§6)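 Balb/C mice dosed by oral gavage at 20 mg/kg as a suspension in 0.5% methylcellulose/0.5% Tween80.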"}, "[16]": {"assay": "Cmax in Balb/C mouse at 20 mg/kg, po", "format": "ADME, organism-based", "design": "dose 20 mg/kg, route oral", "settings": "in vivo", "how_it_was_run": "as §6"}, "[17]": {"assay": "Tmax in Balb/C mouse at 20 mg/kg, po", "format": "ADME, organism-based", "design": "dose 20 mg/kg, route oral", "settings": "in vivo", "how_it_was_run": "as §6"}, "[18]": {"assay": "Oral bioavailability in Balb/C mouse at 20 mg/kg", "format": "ADME, organism-based", "settings": "in vivo", "how_it_was_run": "as §6"}}, "data": [{"smiles": "Cc1cc2[nH]ncc2cc1-c1ccccc1C(F)(F)F", "values": [{"measurement": "IC50", "setting": "[1]", "result": 0.015, "unit": "µM"}, {"measurement": "inhibition", "setting": "[1]", "result": 99, "unit": "%"}, {"measurement": "inhibition", "setting": "[2]", "result": 0, "unit": "%"}, {"measurement": "IC50", "setting": "[3]", "result": "> 30", "unit": "µM"}, {"measurement": "Ratio IC50", "setting": "CHO-K1 [4]", "result": "> 100"}, {"measurement": "Ratio IC50", "setting": "CHO-K1 [5]", "result": "> 100"}, {"measurement": "IC50", "setting": "[6]", "result": 0.018, "unit": "µM"}, {"measurement": "inhibition", "setting": "[6]", "result": 99, "unit": "%"}, {"measurement": "IC50", "setting": "[7]", "result": 0.02, "unit": "µM"}, {"measurement": "inhibition", "setting": "[7]", "result": 100, "unit": "%"}, {"measurement": "clearance", "setting": "[8]", "result": 25.7, "unit": "mL/min/kg"}, {"measurement": "half-life", "setting": "[9]", "result": 4.3, "unit": "h"}, {"measurement": "AUC", "setting": "[10]", "result": 9.31, "unit": "µM·h"}, {"measurement": "Tmax", "setting": "[11]", "result": 0.5, "unit": "h"}, {"measurement": "D50", "setting": "Rattus norvegicus [12]", "result": 5.5, "unit": "mg/kg"}, {"measurement": "Activity", "setting": "Rattus norvegicus [13]", "result": 58.6, "unit": "%"}, {"measurement": "half-life", "setting": "[14]", "result": 3.64, "unit": "h"}, {"measurement": "AUC", "setting": "[15]", "result": 5.59, "unit": "µM·h"}, {"measurement": "Cmax", "setting": "[16]", "result": 1270, "unit": "nM"}, {"measurement": "Tmax", "setting": "[17]", "result": 0.5, "unit": "h"}, {"measurement": "bioavailability", "setting": "[18]", "result": 17, "unit": "%"}]}]}
